# Data reported in ChEMBL document CHEMBL2321803, “Antitrypanosomal lead discovery: identification of a ligand-efficient inhibitor of Trypanosoma cruzi CYP51 and parasite growth” (J Med Chem, 2013).
# The source made the active and inactive calls. The rule behind the calls is not given here.
# Tests used:
# Trypanosoma cruzi [1] = test: Antitrypanosomal activity against Trypanosoma cruzi trypomastigote infected in mouse NIH/3T3 cells after 96 hrs by luciferase reporter gene assay; details: NIH/3T3, 96 h
# NIH3T3 = test: Cytotoxicity against mouse NIH/3T3 cells; type: cell-based
# In short: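 Counterscreen on uninfected NIH 3T3 cells grown in DMEM with 10% FBS at 37 °C and 5% CO₂, run alongside the 96 h infection assay. EC50 is the mean of three independent experiments performed on different days.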
# [2] = biological target: Sterol 14-alpha demethylase (Trypanosoma cruzi (strain CL Brener), UniProt Q7Z1V1); test: Binding affinity to Trypanosoma cruzi recombinant full length CYP51 by spectrophotometric analysis
# In short: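 Purified full-length T. cruzi CYP51 (2 μM) was titrated with ligand at 0.5–10 μM, recording type 2 difference spectra at 350–450 nm, 25 °C. Apparent Kd came from ΔA425–390 versus free ligand, fitted to a rectangular hyperbola.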
# [3] = Selectivity index, ratio of EC50 for mouse NIH/3T3 cells to EC50 for Trypanosoma cruzi trypomastigote; type: toxicity, cell-based, NIH3T3; details: read-out: Ratio EC50
# Trypanosoma cruzi [4] = test: Antitrypanosomal activity against Trypanosoma cruzi Tulahuen infected in mouse NIH/3T3 cells after 48 to 72 hrs by beta-galactosidase reporter gene assay
# Trypanosoma cruzi [5] = test: Antitrypanosomal activity against Trypanosoma cruzi trypomastigote infected in mouse NIH/3T3 cells at 9.5 uM incubated for 3 days post infection by DAPI-staining based immunofluorescence assay; type: functional, organism-based; details: NIH3T3
# In short: (§1)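 NIH-3T3 cells on coverslips were infected 2 h with trypomastigotes (Tulahuen β-gal or Y luciferase), washed, then given drug for 3 days. Cells were fixed in 4% paraformaldehyde, permeabilised with Triton X-100 and stained with rabbit anti-T. cruzi (1:2000) plus Alexa 488 secondary and DAPI. Imaged at 60× oil, 50 fields per condition.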
# Trypanosoma cruzi [6] = test: Antitrypanosomal activity against Trypanosoma cruzi Y infected in mouse NIH/3T3 cells after 48 to 72 hrs by luciferase reporter gene assay
# Caco-2 = test: Permeability across human Caco2 cells; type: ADME, cell-based
# [7] = Metabolic stability in mouse microsomes after 20 mins in presence of quinidine; type: ADME, Microsome
# In short: (§2)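 Liver microsomes (human, mouse or rat), with or without CYP inhibitor. Read-out is percent of compound metabolized at 20 min.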
# [8] = Metabolic stability in mouse microsomes after 20 mins in presence of ketoconazole; type: ADME, Microsome
# In short: as §2
# Plasma [9] = test: Plasma protein binding in mouse; type: ADME, cell-free
# [10] = Metabolic stability in rat microsomes after 20 mins; type: ADME, Microsome; details: read-out: Stability
# In short: as §2
# Trypanosoma cruzi [11] = test: Antitrypanosomal activity against Trypanosoma cruzi Y infected in […] cells after 24 hrs by luciferase reporter gene assay; type: functional, organism-based
# In short: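 Y strain expressing firefly luciferase, trypomastigotes from LLC-MK2 cultures, infecting NIH/3T3 host cells (50 000 cells and 50 000 parasites per well). Drug added at infection (top 50 μM, DMSO <0.5%, duplicates) and washed out at 24, 48 or 72 h. D-luciferin at 150 μg/mL final added at 96 h, luminescence read 1 s. EC50 relative to 4 μM amphotericin B maximal inhibition.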
# Trypanosoma cruzi [12] = test: Antitrypanosomal activity against Trypanosoma cruzi trypomastigote infected in mouse NIH/3T3 cells at 0.4 uM incubated for 3 days post infection by DAPI-staining based immunofluorescence assay; type: functional, organism-based; details: NIH3T3
# In short: as §1
# Plasma [13] = test: Metabolic stability in human plasma after 1 to 4 hrs; type: ADME, cell-free
# [14] = Metabolic stability in human microsomes after 20 mins in presence of quinidine; type: ADME, Microsome
# In short: as §2
# [15] = Metabolic stability in rat microsomes after 20 mins in presence of quinidine; type: ADME, Microsome
# In short: as §2
# [16] = Metabolic stability in human microsomes after 20 mins; type: ADME, Microsome; details: read-out: Stability
# In short: as §2
# [17] = Metabolic stability in rat microsomes after 20 mins in presence of ketoconazole; type: ADME, Microsome
# In short: as §2
# hERG (KCNH2) [18] = biological target: T1, hERG (KCNH2) (Homo sapiens, UniProt Q12809); test: Inhibition of human ERG at 10 uM relative to control
# Plasma [19] = test: Metabolic stability in mouse plasma after 1 to 4 hrs; type: ADME, cell-free
# hERG (KCNH2) [20] = biological target: T1, hERG (KCNH2); test: Inhibition of human ERG at 1 uM relative to control
# [21] = Metabolic stability in human microsomes after 20 mins in presence of ketoconazole; type: ADME, Microsome
# In short: as §2
# Trypanosoma cruzi [22] = test: Antitrypanosomal activity against Trypanosoma cruzi Tulahuen […] after 24 hrs by beta-galactosidase reporter gene assay; type: functional, organism-based; details: LLC-MK2
# [23] = Metabolic stability in mouse microsomes after 20 mins; type: ADME, Microsome; details: read-out: Stability
# In short: as §2
# Plasma [24] = test: Plasma protein binding in human; type: ADME, cell-free
# Sterol 14-alpha demethylase, sequence (Q7Z1V1 whole entry): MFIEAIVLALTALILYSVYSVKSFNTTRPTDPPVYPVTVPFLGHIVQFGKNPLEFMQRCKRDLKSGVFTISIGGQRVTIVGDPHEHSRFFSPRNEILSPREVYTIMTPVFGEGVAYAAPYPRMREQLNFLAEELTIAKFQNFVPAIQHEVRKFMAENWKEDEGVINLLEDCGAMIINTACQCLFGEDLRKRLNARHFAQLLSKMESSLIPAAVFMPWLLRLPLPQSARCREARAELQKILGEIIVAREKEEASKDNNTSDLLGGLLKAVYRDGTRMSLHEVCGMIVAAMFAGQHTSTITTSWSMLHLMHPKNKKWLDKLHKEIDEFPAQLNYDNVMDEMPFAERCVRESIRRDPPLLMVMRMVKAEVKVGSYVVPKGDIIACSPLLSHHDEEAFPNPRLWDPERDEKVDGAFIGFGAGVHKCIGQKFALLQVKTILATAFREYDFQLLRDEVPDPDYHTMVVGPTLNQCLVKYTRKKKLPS
# T1 sequence (Q12809 whole entry): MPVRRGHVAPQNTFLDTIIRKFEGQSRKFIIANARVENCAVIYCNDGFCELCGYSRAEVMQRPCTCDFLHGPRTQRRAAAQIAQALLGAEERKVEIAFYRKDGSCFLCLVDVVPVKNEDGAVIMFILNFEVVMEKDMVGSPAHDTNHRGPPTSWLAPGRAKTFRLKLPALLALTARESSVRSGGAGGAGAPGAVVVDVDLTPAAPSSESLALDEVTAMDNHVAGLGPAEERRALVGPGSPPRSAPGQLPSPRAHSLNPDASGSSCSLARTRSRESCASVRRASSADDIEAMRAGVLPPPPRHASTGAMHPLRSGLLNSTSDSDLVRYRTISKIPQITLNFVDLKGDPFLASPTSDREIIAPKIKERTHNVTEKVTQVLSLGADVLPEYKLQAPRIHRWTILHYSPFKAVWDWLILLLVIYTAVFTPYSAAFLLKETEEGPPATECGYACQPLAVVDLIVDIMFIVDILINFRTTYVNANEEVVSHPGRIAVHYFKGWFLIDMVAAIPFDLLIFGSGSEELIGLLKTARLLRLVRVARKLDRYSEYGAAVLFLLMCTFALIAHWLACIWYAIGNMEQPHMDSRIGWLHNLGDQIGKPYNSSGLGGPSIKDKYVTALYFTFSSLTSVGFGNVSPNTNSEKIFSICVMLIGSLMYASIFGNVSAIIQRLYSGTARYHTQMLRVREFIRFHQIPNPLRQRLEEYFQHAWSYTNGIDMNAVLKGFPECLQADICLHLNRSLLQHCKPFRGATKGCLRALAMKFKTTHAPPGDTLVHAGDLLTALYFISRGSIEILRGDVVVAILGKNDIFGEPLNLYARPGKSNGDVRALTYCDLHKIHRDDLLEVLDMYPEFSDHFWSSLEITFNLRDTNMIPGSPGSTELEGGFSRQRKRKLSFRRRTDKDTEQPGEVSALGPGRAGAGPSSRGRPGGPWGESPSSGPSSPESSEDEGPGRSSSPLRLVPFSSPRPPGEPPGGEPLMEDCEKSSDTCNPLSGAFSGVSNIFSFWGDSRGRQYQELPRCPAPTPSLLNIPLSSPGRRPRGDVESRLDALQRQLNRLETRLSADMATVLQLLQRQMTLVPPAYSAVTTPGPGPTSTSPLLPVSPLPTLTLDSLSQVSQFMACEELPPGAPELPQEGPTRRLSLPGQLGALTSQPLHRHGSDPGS
Structure (SMILES),EC50 (Trypanosoma cruzi [1]) [nM],EC50 (NIH3T3) [µM],selectivity ratio [3],other results
Cc1nnc(-c2cccc(Oc3cc(C)c(Cl)c(C)c3)c2)s1,12300,> 100,,
Cc1cc(Oc2cccc(Cn3ncc4ccccc43)c2)cc(C)c1Cl,13400,> 100,,
Cc1ccccc1Oc1cccc(Cn2ccnc2)c1,711,79.3,112,Kd [2]: 180 nM
Cc1nnc(Cc2cccc(Oc3cc(C)c(Cl)c(C)c3)c2)s1,2200,3.8,,
Cc1cc(Oc2cccc(Cn3ccc4ccccc43)c2)cc(C)c1Cl,10700,> 100,,
O=C(N[C@@H](Cn1ccnc1)c1ccccc1)c1ccc(-c2ccc(Cl)cc2)cc1,,,,Kd [2]: 70 nM
Cc1cc(Oc2cccc(CN3CCN(C)CC3)c2)cc(C)c1Cl,6200,29.7,,
Cc1cc(Oc2cccc(Cn3cncn3)c2)cc(C)c1Cl,1100,75.9,,
Cc1cc(Oc2cccc(CN3CCOCC3)c2)cc(C)c1Cl,3700,> 100,,
c1ccc(-c2cccc(Oc3cccc(Cn4ccnc4)c3)c2)cc1,282,34,121,
Cc1cc(C)cc(Oc2cccc(Cn3ccnc3)c2)c1,330,> 100,> 300,
Cc1cc(Oc2cccc(Cn3cc4ccccc4n3)c2)cc(C)c1Cl,9800,> 100,,
Cc1cc(Oc2cccc(Cn3nccn3)c2)cc(C)c1Cl,5400,> 100,,
Cc1cccc(OCCCCCn2ccnc2)c1,443,,,
O=C(Nc1cccc(Cl)c1)Nc1ccccc1-n1ccnc1,461,,,
COc1cccc(Nc2cccc(Cn3ccnc3)c2)c1,167,> 100,> 500,Kd [2]: 210 nM
Cc1cc([N+](=O)[O-])ccc1Nc1cccc(Cn2ccnc2)c1,72,> 100,> 1000,

Structure (SMILES),EC50 (Trypanosoma cruzi [1]) [nM],EC50 (NIH3T3) [µM],selectivity ratio [3],other results
Cc1cc(OCCCCCCn2ccnc2)cc(C)c1Cl,23,,,
Cc1cc(OCCCCCn2ccnc2)cc(C)c1Cl,2.5,,,
c1ccc(Oc2cccc(Cn3ccnc3)c2)cc1,1630,> 100,> 60,
Cc1cc(Oc2cccc(Cn3cnc4ccccc43)c2)cc(C)c1Cl,3700,40,,
Clc1ccc(Oc2cccc(Cn3ccnc3)c2)cc1,650,> 100,> 150,
Cc1nnc(-c2cccc(Oc3cc(C)c(Cl)c(C)c3)c2)o1,14100,46.1,,
Cc1cccc(Oc2cccc(Cn3ccnc3)c2)c1,330,78.7,238,
Cc1cc(Oc2cccc(Cn3cccn3)c2)cc(C)c1Cl,2800,> 100,,
Clc1ccc(CCOc2cccc(Cn3ccnc3)c2)cc1,530,71.1,134,
O=C(Cn1ccnc1[N+](=O)[O-])NCc1ccccc1 [BENZNIDAZOLE],1900,> 50,,Activity (Trypanosoma cruzi [4]): Active; Activity (Trypanosoma cruzi [5]): Active; Activity (Trypanosoma cruzi [6]): Active
Cc1cc(Oc2cccc(Cn3cnnc3)c2)cc(C)c1Cl,11200,> 100,,
Clc1ccc(COc2cccc(Cn3ccnc3)c2)cc1,42,76.2,1810,
Cc1nnc(Cc2cccc(Oc3cc(C)c(Cl)c(C)c3)c2)o1,3400,6.2,,
Cc1cc(Oc2cccc(Cn3ccnc3)c2)cc(C)c1Cl,80,13.5,169,permeability (Caco-2): 209.7 nm/s; Stability [7]: Stable; Stability [8]: Stable; Kd [2]: 67 nM; PPB (Plasma [9]): > 99.8%; remaining at 20 min [10]: 36%; Activity (Trypanosoma cruzi [11]): Active; Activity (Trypanosoma cruzi [12]): Active; Stability (Plasma [13]): -9.7%; Stability [14]: Stable; Stability [15]: Stable; remaining at 20 min [16]: 39%; Stability [17]: Stable; inhibition at 10 µM (hERG (KCNH2) [18]): 94%; Stability (Plasma [19]): 4%; inhibition at 1 µM (hERG (KCNH2) [20]): 19%; Stability [21]: Stable; Activity (Trypanosoma cruzi [22]): Active; remaining at 20 min [23]: 29%; PPB (Plasma [24]): > 99.8%
Cc1cc(Oc2cccc(Cn3ccnn3)c2)cc(C)c1Cl,1100,66.8,,
Cc1cc(OCCCCn2ccnc2)cc(C)c1Cl,5.1,,,
